Measured values as given in ChEMBL document CHEMBL4152203, “Antiproliferative hydrogen sulfide releasing evodiamine derivatives and their apoptosis inducing properties” (Eur J Med Chem, 2018).
Active and inactive are the calls of the source. The calls are words filed in the database; no cut-off is given here.

Key:
HL-60 [1] = assay: Induction of apoptosis in human HL60 cells assessed as decrease in cdc2 protein expression level at 0.3 to 1.2 uM after 48 hrs by Western blot analysis; assay type: functional, cell-based
Summary of the method: (§1)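 HL-60 treated in triplicate with 0.3, 0.6 or 1.2 μM compound; exposure is 72 h in the methods and 48 h in the legend. Lysates were run on 10% SDS-PAGE, transferred to nitrocellulose, blocked in 5% milk, and probed overnight at 4 °C with monoclonal antibodies (Bcl-2, Bax, cytochrome c, caspase-9/-3, p53, cyclin B1, cdc2). ECL detection; densitometry relative to GAPDH.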

Bel-7402 = assay: Antiproliferative activity against human Bel7402 cells after 72 hrs by MTT assay; assay type: functional, cell-based; conditions: Bel-7402, 72 h
Summary of the method: (§2)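 Cells seeded and pre-incubated 24 h at 37 °C, 5% CO2, then exposed to compounds for 72 h. MTT (5 mg/mL stock) added for 4 h, formazan dissolved in DMSO for 10 min at room temperature, absorbance read at 570 nm. 0.1% DMSO as negative and 5-FU as positive reference. IC50 derived from inhibition ratios; mean ± SD of three independent experiments.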

HL-60 [2] = assay: Cell cycle arrest in human HL60 cells assessed as accumulation at G1 phase at 0.3 uM after 48 hrs by propidium iodide/RNase A staining-based flow cytometric analysis (reference value: 65.75%); assay type: functional
HL-60 [3] = assay: Induction of mitochondrial membrane potential loss in human HL60 cells assessed as cell population with intact mitochondrial membrane potential at 0.3 uM after 48 hrs by JC1 staining-based flow cytometry analysis (reference value: 92.35%); assay type: functional
HL-60 [4] = assay: Induction of apoptosis in human HL60 cells assessed as necrotic cells at 0.6 uM after 48 hrs by Annexin V-FITC/propidium iodide staining-based flow cytometric analysis (reference value: 0.02%); assay type: functional
HL-60 [5] = assay: Cell cycle arrest in human HL60 cells assessed as accumulation at G2/M phase at 1.2 uM after 48 hrs by propidium iodide/RNase A staining-based flow cytometric analysis (reference value: 10.19%); assay type: functional
HL-60 [6] = assay: Induction of apoptosis in human HL60 cells assessed as early apoptotic cells at 1.2 uM after 48 hrs by Annexin V-FITC/propidium iodide staining-based flow cytometric analysis (reference value: 2.31%); assay type: functional
HL-60 [7] = assay: Induction of apoptosis in human HL60 cells assessed as viable cells at 1.2 uM after 48 hrs by Annexin V-FITC/propidium iodide staining-based flow cytometric analysis (reference value: 95.56%); assay type: functional; conditions: HL-60, 48 h, read-out: Activity
HL-60 [8] = assay: Induction of apoptosis in human HL60 cells assessed as upregulation of caspase3 level at 0.3 to 1.2 uM after 48 hrs by Western blot analysis; assay type: functional, cell-based; summary of the method: as §1
HL-60 [9] = assay: Induction of apoptosis in human HL60 cells assessed as viable cells at 0.3 uM after 48 hrs by Annexin V-FITC/propidium iodide staining-based flow cytometric analysis (reference value: 95.56%); assay type: functional; conditions: HL-60, 48 h, read-out: Activity
HL-60 [10] = assay: Cell cycle arrest in human HL60 cells assessed as accumulation at S phase at 0.6 uM after 48 hrs by propidium iodide/RNase A staining-based flow cytometric analysis (reference value: 24.06%); assay type: functional
HL-60 [11] = assay: Induction of apoptosis in human HL60 cells assessed as increase in p53 protein level at 0.3 to 1.2 uM after 48 hrs by Western blot analysis; assay type: functional, cell-based; summary of the method: as §1
HL-60 [12] = assay: Cell cycle arrest in human HL60 cells assessed as accumulation at S phase at 0.3 uM after 48 hrs by propidium iodide/RNase A staining-based flow cytometric analysis (reference value: 24.06%); assay type: functional
HL-60 [13] = assay: Cell cycle arrest in human HL60 cells assessed as accumulation at G2/M phase at 0.3 uM after 48 hrs by propidium iodide/RNase A staining-based flow cytometric analysis (reference value: 10.19%); assay type: functional
HL-60 [14] = assay: Induction of apoptosis in human HL60 cells assessed as necrotic cells at 1.2 uM after 48 hrs by Annexin V-FITC/propidium iodide staining-based flow cytometric analysis (reference value: 0.02%); assay type: functional
MCF7 = assay: Antiproliferative activity against human MCF7 cells after 72 hrs by MTT assay; assay type: functional, cell-based; conditions: MCF7, 72 h; summary of the method: as §2
HL-60 [15] = assay: Induction of apoptosis in human HL60 cells assessed as downregulation of Bcl2 expression at 0.3 to 1.2 uM after 48 hrs by Western blot analysis; assay type: functional, cell-based; summary of the method: as §1
HL-60 [16] = assay: Cell cycle arrest in human HL60 cells assessed as accumulation at S phase at 1.2 uM after 48 hrs by propidium iodide/RNase A staining-based flow cytometric analysis (reference value: 24.06%); assay type: functional
HL-60 [17] = assay: Induction of apoptosis in human HL60 cells assessed as viable cells at 0.6 uM after 48 hrs by Annexin V-FITC/propidium iodide staining-based flow cytometric analysis (reference value: 95.56%); assay type: functional; conditions: HL-60, 48 h, read-out: Activity
HL-60 [18] = assay: Induction of apoptosis in human HL60 cells assessed as apoptotic cells after 48 hrs by Annexin V-FITC/propidium iodide staining-based flow cytometric analysis; assay type: functional, cell-based
HL-60 [19] = assay: Induction of apoptosis in human HL60 cells assessed as early apoptotic cells at 0.3 uM after 48 hrs by Annexin V-FITC/propidium iodide staining-based flow cytometric analysis (reference value: 2.31%); assay type: functional
HL-60 [20] = assay: Antiproliferative activity against human HL60 cells after 72 hrs by MTT assay; assay type: functional, cell-based; conditions: HL-60, 72 h; summary of the method: as §2
HL-60 [21] = assay: Induction of apoptosis in human HL60 cells assessed as early apoptotic cells at 1.2 uM after 48 hrs by Annexin V-FITC/propidium iodide staining-based flow cytometric analysis (reference value: 1.11%); assay type: functional
HL-60 [22] = assay: Cell cycle arrest in human HL60 cells assessed as accumulation at G1 phase at 0.6 uM after 48 hrs by propidium iodide/RNase A staining-based flow cytometric analysis (reference value: 65.75%); assay type: functional
Caco-2 = assay: Antiproliferative activity against human Caco2 cells after 72 hrs by MTT assay; assay type: functional, cell-based; conditions: Caco-2, 72 h; summary of the method: as §2
HL-60 [23] = assay: Induction of mitochondrial membrane potential loss in human HL60 cells assessed as cell population with mitochondrial membrane potential collapse at 0.6 uM after 48 hrs by JC1 staining-based flow cytometry analysis (reference value: 7.65%); assay type: functional
HL-60 [24] = assay: Induction of apoptosis in human HL60 cells assessed as increase in Bax level at 0.3 to 1.2 uM after 48 hrs by Western blot analysis; assay type: functional, cell-based; summary of the method: as §1
HL-60 [25] = assay: Induction of apoptosis in human HL60 cells assessed as increase in cytosolic cytochrome c level at 0.3 to 1.2 uM after 48 hrs by Western blot analysis; assay type: functional, cell-based; summary of the method: as §1
HL-60 [26] = assay: Induction of mitochondrial membrane potential loss in human HL60 cells assessed as cell population with intact mitochondrial membrane potential at 0.6 uM after 48 hrs by JC1 staining-based flow cytometry analysis (reference value: 92.35%); assay type: functional
HL-60 [27] = assay: Cell cycle arrest in human HL60 cells assessed as accumulation at G1 phase at 1.2 uM after 48 hrs by propidium iodide/RNase A staining-based flow cytometric analysis (reference value: 65.75%); assay type: functional
SGC-7901 = assay: Antiproliferative activity against human SGC7901 cells after 72 hrs by MTT assay; assay type: functional, cell-based; conditions: SGC-7901, 72 h; summary of the method: as §2

## CN1c2ccccc2C(=O)N2CCc3c(n(CCCCC(=O)OCCCCOc4ccc(-c5cc(=S)ss5)cc4)c4ccccc34)C21 (stereo unspecified)
HL-60 [1]
  Activity: Active
Bel-7402
  IC50: 48.9 µM
HL-60 [2]
  Activity: 47.1%
HL-60 [3]
  Activity: 86.67%
HL-60 [4]
  Activity: 0.48%
HL-60 [5]
  Activity: 22.02%
HL-60 [6]
  Activity: 48.08%
HL-60 [7]
  viability at 1.2 µM: 39.2%
HL-60 [8]
  Activity: Active
HL-60 [9]
  viability at 0.3 µM: 88.7%
HL-60 [10]
  Activity: 41.81%
HL-60 [11]
  Activity: Active
HL-60 [12]
  Activity: 41.49%
HL-60 [13]
  Activity: 11.41%
HL-60 [14]
  Activity: 0.11%
MCF7
  IC50: 44.8 µM
HL-60 [15]
  Activity: Active
HL-60 [16]
  Activity: 42.66%
HL-60 [17]
  viability at 0.6 µM: 64.5%
HL-60 [18]
  Activity: Dose-dependent effect
HL-60 [19]
  Activity: 6.74%
HL-60 [20]
  IC50: 0.58 µM
HL-60 [21]
  Activity: 12.6%
HL-60 [22]
  Activity: 38.55%
Caco-2
  IC50: 2.02 µM
HL-60 [23]
  Activity: 21.32%
HL-60 [24]
  Activity: Active
HL-60 [25]
  Activity: Active
HL-60 [26]
  Activity: 78.68%
HL-60 [27]
  Activity: 35.32%
SGC-7901
  IC50: > 50 µM
